Source: ChEMBL document CHEMBL1154317, “Discovery of a potent, metabolically stabilized resorcylic lactone as an anti-inflammatory lead” (Bioorg Med Chem Lett, 2009)
Each block holds one compound with its values, some of them ahead of it. Activity calls are given as the source filed them. No cut-off for these calls is given here.

Tests used:
[1] = Antiinflammatory activity in human B164 cells assessed as inhibition of LPS-induced Actin production by PLAP reporter assay; format: functional, cell-based
How it was run: (§1)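 Stably transfected PLAP reporter lines (TNFα-promoter/5'-UTR-PLAP in THP-1-33; β-actin-promoter-PLAP in B164), kept in RPMI1640 with 10% heat-inactivated endotoxin-free FBS and G418 1 mg/mL. Seeded at 1.0×10^4 cells/well, preincubated with compound 30 min, then stimulated with LPS 100 ng/ml (E. coli 0127:B08 or 011:B4). After 24-48 h, supernatant alkaline phosphatase activity read; IC50 reported.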

THP-1 = experiment: Antiinflammatory activity in human THP1 cells assessed as inhibition of LPS-induced TNFalpha production by PLAP reporter assay; format: functional, cell-based; how it was run: as §1
[2] = Metabolic stability in mouse plasma after 2 hrs; format: ADME, cell-free; details: read-out: Stability
How it was run: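 Compound at 50 μg/ml or 50 μM in freshly prepared heparinized mouse blood, incubated at 37 °C for 0, 30 and 120 min. Each sample extracted with MeOH containing 0.2% perchloric acid. Analyzed by reverse-phase HPLC, 30% acetonitrile in KH2PO4 buffer pH 3.5. Parent peak area at each time expressed as % of the 0 min area.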

[3] = Half life in BALB/c mouse at 3 mg/kg, iv; format: ADME, organism-based; parameters: route intravenous, dose 3 mg/kg; details: in vivo
How it was run: (§2)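 Single intravenous dose given to BALB/c mice. Parent drug levels were measured in plasma over time after dosing. CL, VDss, t1/2 and AUC were derived from these plasma levels. AUC is reported normalised to dose, […].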

[4] = Volume of distribution at steady state in BALB/c mouse at 3 mg/kg, iv; format: ADME, organism-based; parameters: dose 3 mg/kg, route intravenous; details: in vivo, read-out: Vdss; how it was run: as §2
Mus musculus [5] = experiment: Normalised AUC in BALB/c mouse at 3 mg/kg, iv; format: ADME, organism-based; parameters: dose 3 mg/kg, route intravenous; details: in vivo; how it was run: as §2
[6] = Clearance in BALB/c mouse at 3 mg/kg, iv; format: ADME, organism-based; parameters: dose 3 mg/kg, route intravenous; details: in vivo; how it was run: as §2
U-937 [7] = experiment: Antiinflammatory activity in human U937 cells assessed as inhibition of LPS-induced Actin production by ELISA; format: functional, cell-based
U-937 [8] = experiment: Antiinflammatory activity in human U937 cells assessed as inhibition of LPS-induced TNFalpha production by ELISA; format: functional, cell-based
Mus musculus [9] = species on record: Mus musculus; experiment: Antiinflammatory activity in mouse assessed as inhibition of LPS-induced IL6 production; format: functional, organism-based
How it was run: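 Mice given compound together with LPS by tail-vein injection in 10% cyclodextrin. Blood collected 3 h later and plasma IL-6 measured by ELISA. Mean with SEM, n = 6-8. Compared against the LPS-treated control group by Dunnett's post hoc test, P<0.05.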

Structure (SMILES): COc1cc(O)c2c(c1)/C=C/C[C@H](O)[C@H](O)/C=C\[C@H](C)[C@H](C)OC2=O
- IC50 [1]: > 10 µM
- IC50 (THP-1): 1.14 µM

Structure (SMILES): COc1cc(O)c2c(c1)/C=C/C[C@H](O)[C@H](O)C(=O)/C=C\[C@@H]1CCC[C@@H]1OC2=O
- IC50 [1]: 3 µM
- remaining at 2 h [2]: 77%
- IC50 (THP-1): 0.667 µM

Structure (SMILES): COc1cc(O)c2c(c1)/C=C/C[C@H](O)[C@H](O)/C=C\[C@@H](C)CNC2=O
- IC50 [1]: > 10 µM
- IC50 (THP-1): 0.259 µM

Structure (SMILES): COc1cc(O)c2c(c1)/C=C/C[C@H](O)[C@H](O)C(=O)/C=C\C[C@H](C)OC2=O
- half-life [3]: 0.05 h
- Vd [4]: 3.3 L/kg
- IC50 [1]: 2.37 µM
- AUC/dose (Mus musculus [5]): 23.8 ng·h/mL/(mg/kg)
- remaining at 2 h [2]: 2%
- clearance [6]: 42.6 L/h/kg
- IC50 (THP-1): 0.011 µM

Structure (SMILES): COc1ccc(CO[C@@H]2/C=C\C(=O)[C@@H](O)[C@@H](O)C/C=C/c3cc(OC)cc(O)c3C(=O)O[C@H]2C)cc1
- IC50 [1]: > 10 µM
- IC50 (THP-1): 0.888 µM

Structure (SMILES): COc1cc(O)c2c(c1)/C=C/C[C@H](O)[C@H](O)C(=O)/C=C\C[C@H](C(F)(F)F)OC2=O
- IC50 [1]: 1.33 µM
- IC50 (THP-1): 0.031 µM

Structure (SMILES): COc1cc(O)c2c(c1)/C=C/C[C@@H](O)[C@@H](O)C(=O)/C=C\C[C@@H](C)OC2=O
- IC50 [1]: 4.98 µM
- IC50 (THP-1): 2.62 µM

Structure (SMILES): COc1cc(O)c2c(c1)/C=C/C[C@H](O)[C@H](O)/C=C(\F)[C@@H](C)[C@H](C)NC2=O
- IC50 [1]: > 10 µM
- IC50 (THP-1): 0.2 µM

Structure (SMILES): COc1cc(O)c2c(c1)/C=C/C[C@H](O)[C@H](O)/C=C\[C@@H](CC(F)(F)F)[C@H](C)OC2=O
- IC50 [1]: > 10 µM
- IC50 (THP-1): 9 µM

Structure (SMILES): COc1cc(O)c2c(c1)/C=C/C[C@H](O)[C@H](O)/C=C\[C@@H](C)COC2=O
- IC50 [1]: > 10 µM
- IC50 (THP-1): 0.203 µM

Structure (SMILES): COc1cc(O)c2c(c1)/C=C/C[C@H](O)[C@H](O)C(=O)/C=C\C[C@@H](C)OC2=O
- IC50 [1]: 7.07 µM
- IC50 (THP-1): 1.05 µM

Structure (SMILES): CC[C@@H]1/C=C\[C@@H](O)[C@@H](O)C/C=C/c2cc(OC)cc(O)c2C(=O)O[C@H]1C
- inhibition (U-937 [7]): inactive
- inhibition (U-937 [8]): inactive

Continued, in another order:

- IC50 [1]: 8.47 µM
- IC50 (THP-1): 5.21 µM
Structure (SMILES): CC[C@@H]1C/C=C\C(=O)[C@@H](O)[C@@H](O)C/C=C/c2cc(OC)cc(O)c2C(=O)O1

- IC50 [1]: 7.6 µM
- remaining at 2 h [2]: 25%
- IC50 (THP-1): 0.239 µM
Structure (SMILES): COc1cc(O)c2c(c1)/C=C/C[C@H](O)[C@H](O)C(=O)/C=C\[C@H](OC)[C@H](C)OC2=O

- IC50 [1]: > 10 µM
- IC50 (THP-1): > 10 µM
Structure (SMILES): COc1cc(O)c2c(c1)/C=C/C[C@H](O)[C@H](O)/C=C\C(C)(C)COC2=O

- IC50 [1]: > 10 µM
- IC50 (THP-1): > 10 µM
Structure (SMILES): COc1cc(O)c2c(c1)/C=C/C[C@H](O)[C@H](O)C(=O)C1CC1OC2=O (stereo not given in full)

- IC50 [1]: > 30 µM
- remaining at 2 h [2]: 34%
- IC50 (THP-1): 4 µM
Structure (SMILES): COc1cc(O)c2c(c1)/C=C/C[C@H](O)[C@H](O)C(=O)/C=C\[C@H]1CCC[C@H]1OC2=O

- IC50 [1]: > 10 µM
- IC50 (THP-1): > 10 µM
Structure (SMILES): COc1cc(O)c2c(c1)/C=C/C[C@H](O)[C@H](O)/C=C\[C@@H](Cc1ccccc1)[C@H](C)OC2=O

- IC50 [1]: > 10 µM
- IC50 (THP-1): > 10 µM
Structure (SMILES): COc1cc(O)c2c(c1)/C=C/C[C@H](O)[C@H](O)/C=C\[C@H](C)[C@@H](C)OC2=O

- IC50 [1]: 2.8 µM
- IC50 (THP-1): 0.069 µM
Structure (SMILES): COc1cc(O)c2c(c1)/C=C/C[C@H](O)[C@H](O)C(=O)/C=C\CCOC2=O

- IC50 [1]: 4.41 µM
- IC50 (THP-1): 3.69 µM
Structure (SMILES): COc1cc(O)c2c(c1)/C=C/C[C@H](O)[C@H](O)C(=O)/C=C\C[C@H](c1ccccc1)OC2=O

- half-life [3]: 3.44 h
- Vd [4]: 1.69 L/kg
- IC50 [1]: > 10 µM
- AUC/dose (Mus musculus [5]): 181 ng·h/mL/(mg/kg)
- remaining at 2 h [2]: > 80%
- clearance [6]: 5.51 L/h/kg
- IC50 (THP-1): 0.136 µM
Structure (SMILES): COc1cc(O)c2c(c1)/C=C/C[C@H](O)[C@H](O)C(=O)/C=C\[C@@H](C)[C@H](C)OC2=O
- inhibition (Mus musculus [9]): Active

- IC50 [1]: 2.44 µM
- IC50 (THP-1): 0.059 µM
Structure (SMILES): CC[C@H]1C/C=C\C(=O)[C@@H](O)[C@@H](O)C/C=C/c2cc(OC)cc(O)c2C(=O)O1
